Experimental findings from ChEMBL document CHEMBL4196108, “5-Aroylindoles Act as Selective Histone Deacetylase 6 Inhibitors Ameliorating Alzheimer's Disease Phenotypes” (J Med Chem, 2018) are described below.

Data set [1] addresses T1, Protein deacetylase HDAC6 (Homo sapiens) (UniProt Q9UBN7).
T1 sequence (whole entry): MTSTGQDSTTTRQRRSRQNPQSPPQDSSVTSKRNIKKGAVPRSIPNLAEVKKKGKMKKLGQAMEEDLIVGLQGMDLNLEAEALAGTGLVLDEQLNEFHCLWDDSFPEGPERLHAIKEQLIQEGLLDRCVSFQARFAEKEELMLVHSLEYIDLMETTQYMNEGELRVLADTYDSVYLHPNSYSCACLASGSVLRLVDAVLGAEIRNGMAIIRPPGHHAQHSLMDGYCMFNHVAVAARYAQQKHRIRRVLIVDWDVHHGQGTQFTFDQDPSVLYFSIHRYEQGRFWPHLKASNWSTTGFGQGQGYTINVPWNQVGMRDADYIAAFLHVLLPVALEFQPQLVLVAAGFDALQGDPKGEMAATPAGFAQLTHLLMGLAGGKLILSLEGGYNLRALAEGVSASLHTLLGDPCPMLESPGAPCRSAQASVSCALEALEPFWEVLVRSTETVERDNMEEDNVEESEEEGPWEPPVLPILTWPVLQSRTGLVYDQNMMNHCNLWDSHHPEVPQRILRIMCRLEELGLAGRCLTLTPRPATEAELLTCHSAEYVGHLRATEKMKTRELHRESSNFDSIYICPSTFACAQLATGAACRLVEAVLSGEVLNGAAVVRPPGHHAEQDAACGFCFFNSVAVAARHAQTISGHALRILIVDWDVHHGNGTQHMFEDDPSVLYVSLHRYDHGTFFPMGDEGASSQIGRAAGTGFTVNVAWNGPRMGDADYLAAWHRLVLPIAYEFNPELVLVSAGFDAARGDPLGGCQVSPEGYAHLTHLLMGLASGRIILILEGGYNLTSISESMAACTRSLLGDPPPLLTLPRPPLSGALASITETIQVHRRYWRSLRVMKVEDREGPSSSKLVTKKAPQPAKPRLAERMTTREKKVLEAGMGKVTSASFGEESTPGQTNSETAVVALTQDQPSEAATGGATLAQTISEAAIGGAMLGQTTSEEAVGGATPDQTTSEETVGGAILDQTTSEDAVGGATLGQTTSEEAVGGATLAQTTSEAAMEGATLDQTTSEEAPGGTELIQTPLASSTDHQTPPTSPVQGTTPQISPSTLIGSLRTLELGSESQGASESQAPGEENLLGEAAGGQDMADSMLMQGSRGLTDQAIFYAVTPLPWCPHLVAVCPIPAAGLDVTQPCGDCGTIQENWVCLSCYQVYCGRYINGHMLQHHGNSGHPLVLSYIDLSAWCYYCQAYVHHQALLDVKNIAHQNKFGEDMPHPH
Kind of data set: Inhibition of HDAC6 in human SH-SY5Y cells transfected with pCAX FLAG APP and pRK5-EGFP-Tau P301L plasmids assessed as suppression of phosphorylated tau P301L mutant-induced apoptosis by measuring accumulation at sub-G1 phase at 1 uM after 24 hrs by propidium iodide staining-based flow cytometry (reference value: 22.01%). The format is cell-based. The arrangement: scale not given: the % may be the effect or the level left. Background: Flow cytometry measures light scatter and fluorescence of single cells or particles in a stream.

Data set [2] in a line: Toxicity in Balb/c mouse assessed as survival rate at 1000 mg/kg, ip qd administered for 6 days followed by 1 week recovery (reference value: 100%). Format: organism-based. The conditions noted are these: in vivo.
The target in data set [3] is T2, Polyamine deacetylase HDAC10 (Homo sapiens, UniProt Q969S8).
T2 sequence (Q969S8 whole entry): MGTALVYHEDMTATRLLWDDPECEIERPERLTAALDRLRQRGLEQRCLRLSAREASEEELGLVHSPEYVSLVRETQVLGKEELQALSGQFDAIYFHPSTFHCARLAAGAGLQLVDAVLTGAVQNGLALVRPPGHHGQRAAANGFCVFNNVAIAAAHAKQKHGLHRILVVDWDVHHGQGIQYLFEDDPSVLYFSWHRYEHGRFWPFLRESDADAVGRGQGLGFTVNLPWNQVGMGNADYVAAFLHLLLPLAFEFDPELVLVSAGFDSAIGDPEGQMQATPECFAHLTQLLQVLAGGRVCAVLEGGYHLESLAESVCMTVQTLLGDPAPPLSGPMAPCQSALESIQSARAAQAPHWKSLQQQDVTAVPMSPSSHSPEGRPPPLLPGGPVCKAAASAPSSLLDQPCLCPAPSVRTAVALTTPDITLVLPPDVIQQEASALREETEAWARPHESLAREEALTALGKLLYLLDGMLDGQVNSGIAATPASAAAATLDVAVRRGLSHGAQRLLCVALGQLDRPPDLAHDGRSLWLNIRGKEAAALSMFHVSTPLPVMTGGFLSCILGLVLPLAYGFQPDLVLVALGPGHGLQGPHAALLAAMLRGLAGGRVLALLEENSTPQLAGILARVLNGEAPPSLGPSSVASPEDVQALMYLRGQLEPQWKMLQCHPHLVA
Kind of data set: Inhibition of human HDAC10 using RHKKAc peptide as substrate.

The target in data set [4] is T1, Protein deacetylase HDAC6 (Homo sapiens). Kind of data set: Inhibition of HDAC6 in human SH-SY5Y cells transfected with pCAX FLAG APP and pRK5-EGFP-Tau P301L plasmids assessed as increase in polyubiquitinated protein level at 0.01 to 1 uM after 24 hrs by immunoblot analysis. Format: cell-based. In short, it runs like this:
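SH-SY5Y cells transfected 24 h with APP695/Tau P301L plasmids, then treated; whole lysates immunoblotted for polyubiquitin complexes.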
On the technique in general: A western blot detects proteins with antibodies after separation by electrophoresis.

Data set [5] shares this target. As to the kind of experiment: Inhibition of HDAC6 binding to HSP90 in human SH-SY5Y cells transfected with pCAX FLAG APP and pRK5-EGFP-Tau P301L plasmids at 1 uM after 24 hrs by coimmunoprecipitation analysis. The format is cell-based. In outline:
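SH-SY5Y and Neuro-2a cells cotransfected 24 h with APP695/Tau P301L plasmids, treated 24 h at 1 µM (ACY-1215 reference). 30 µg lysate immunoprecipitated overnight at 4 °C with anti-HDAC6 or anti-acetyl-lysine antibodies plus protein A/G beads, run on 8% SDS-PAGE, probed for Hsp90; Hsp70 by immunoblot. Three independent experiments.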

In the next data set the target is T3, Histone deacetylase 8 (Homo sapiens, UniProt Q9BY41).
T3 sequence (Q9BY41 whole entry): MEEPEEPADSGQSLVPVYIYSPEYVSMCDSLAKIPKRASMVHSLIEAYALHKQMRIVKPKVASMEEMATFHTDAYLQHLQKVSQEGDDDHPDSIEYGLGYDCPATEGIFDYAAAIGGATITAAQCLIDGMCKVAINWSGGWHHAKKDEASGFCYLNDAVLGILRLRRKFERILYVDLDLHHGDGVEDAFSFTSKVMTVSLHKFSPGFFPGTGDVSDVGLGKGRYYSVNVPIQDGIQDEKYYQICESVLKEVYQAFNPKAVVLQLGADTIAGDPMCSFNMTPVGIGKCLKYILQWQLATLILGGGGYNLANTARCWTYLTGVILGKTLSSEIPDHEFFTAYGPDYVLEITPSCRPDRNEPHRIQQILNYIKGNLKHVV
As to the kind of experiment: Inhibition of human HDAC8 using RHKAcKAc peptide as substrate.

Data set [6] is described as follows: Plasma concentration in Sprague-Dawley rat at 50 mg/kg, po after 3 hrs by HPLC-MS/MS analysis. The format is ADME, organism-based.
A further data set has as its target Histone deacetylase 1 (Homo sapiens, UniProt Q13547). As to the kind of experiment: Inhibition of human HDAC1 using RHKKAc peptide as substrate.

Each structure is given as a SMILES string. Calls of active or inactive are those of the source. No cut-off for these calls is given here. Some results are limits rather than exact numbers.

Chain of Histone deacetylase 1 (Q13547 whole entry): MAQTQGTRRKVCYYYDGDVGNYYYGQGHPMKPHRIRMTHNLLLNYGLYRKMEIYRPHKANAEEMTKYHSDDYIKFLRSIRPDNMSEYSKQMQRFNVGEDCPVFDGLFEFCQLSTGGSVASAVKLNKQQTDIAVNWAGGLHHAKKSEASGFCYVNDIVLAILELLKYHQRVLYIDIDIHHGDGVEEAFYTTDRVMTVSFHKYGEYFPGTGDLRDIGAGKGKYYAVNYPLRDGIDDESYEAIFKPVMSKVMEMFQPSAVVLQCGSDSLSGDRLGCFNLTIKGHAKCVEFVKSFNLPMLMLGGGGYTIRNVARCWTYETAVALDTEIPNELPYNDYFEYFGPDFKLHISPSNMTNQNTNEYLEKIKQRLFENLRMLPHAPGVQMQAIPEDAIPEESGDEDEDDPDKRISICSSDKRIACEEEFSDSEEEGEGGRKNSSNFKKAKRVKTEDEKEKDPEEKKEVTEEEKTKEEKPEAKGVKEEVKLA

Broadly, the IC50 is the concentration needed to halve the response being measured. Take `COc1ccc(C(=O)c2ccc3c(ccn3Cc3ccc(C(=O)NO)cc3)c2)cc1`: the Activity in data set [1] worked out at 11.5%. The survival in data set [2] amounted to 100%. Also, the results for the IC50 (in data set [3]; against Histone deacetylase 8; at Histone deacetylase 1) were 59800 nM, 646 nM and 2190 nM, respectively. The inhibition entry in data set [4] and in data set [5] was “Active” throughout. Besides, in data set [6], the concentration at 3 h is 7.3 ng/mL.

For `O=C(NO)c1ccc(Cn2ccc3cc(C(=O)c4ccc(Cl)cc4)ccc32)cc1`, the IC50 in data set [3] is above 100000 nM; at Histone deacetylase 8 it was 1060 nM; at Histone deacetylase 1, 4780 nM.

In the case of `O=C(NO)c1ccc(Cn2ccc3cc(C(=O)c4ccc(F)cc4)ccc32)cc1`, the IC50 in data set [3] is above 100000 nM; on Histone deacetylase 8, 1240 nM; on Histone deacetylase 1, 3300 nM.
